Reference: paper PMC10230635 (Chinese Herbal Medicines, 2022)
pIC50, pKd: −log10 of the molar value.

Legend:
[1] = system: mouse fibroblast cells (L929); experiment: CCK-8 toxicity on normal cells, L929; format: cell-based; details: L929, under the condition of keeping 90% cell viability
α-Mannosidase (α-Man) [2] = biological target: T1, α-Mannosidase (α-Man) (Canavalia ensiformis, UniProt C0HJB3); experiment: SPR interaction analysis between compounds and immobilised α-Man; format: binding, Canavalia ensiformis (Jack bean); details: for pKd: KD (equilibrium dissociation constant), kinetic analysis, SPR, 25 °C, 1:1 Langmuir binding model; for kon: read-out: ka (association rate constant); for koff: read-out: kd (dissociation rate constant)
T1 sequence (C0HJB3 1-562 limits assumed): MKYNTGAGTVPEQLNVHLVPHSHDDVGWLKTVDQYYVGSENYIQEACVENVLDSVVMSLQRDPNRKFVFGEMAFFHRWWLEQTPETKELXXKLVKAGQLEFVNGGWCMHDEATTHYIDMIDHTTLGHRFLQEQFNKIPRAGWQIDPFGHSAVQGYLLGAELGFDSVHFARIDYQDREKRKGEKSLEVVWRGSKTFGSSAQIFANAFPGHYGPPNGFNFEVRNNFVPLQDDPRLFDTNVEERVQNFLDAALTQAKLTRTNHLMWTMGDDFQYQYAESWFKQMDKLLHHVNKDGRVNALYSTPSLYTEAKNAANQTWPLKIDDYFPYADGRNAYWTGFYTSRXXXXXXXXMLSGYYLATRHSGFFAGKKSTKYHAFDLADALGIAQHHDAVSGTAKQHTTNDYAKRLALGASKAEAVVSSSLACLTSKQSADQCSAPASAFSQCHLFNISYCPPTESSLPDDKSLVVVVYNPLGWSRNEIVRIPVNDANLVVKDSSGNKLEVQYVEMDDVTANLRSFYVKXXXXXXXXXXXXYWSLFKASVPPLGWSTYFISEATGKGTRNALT
T1 sequence (C0HJB3 563-981 partner limits assumed): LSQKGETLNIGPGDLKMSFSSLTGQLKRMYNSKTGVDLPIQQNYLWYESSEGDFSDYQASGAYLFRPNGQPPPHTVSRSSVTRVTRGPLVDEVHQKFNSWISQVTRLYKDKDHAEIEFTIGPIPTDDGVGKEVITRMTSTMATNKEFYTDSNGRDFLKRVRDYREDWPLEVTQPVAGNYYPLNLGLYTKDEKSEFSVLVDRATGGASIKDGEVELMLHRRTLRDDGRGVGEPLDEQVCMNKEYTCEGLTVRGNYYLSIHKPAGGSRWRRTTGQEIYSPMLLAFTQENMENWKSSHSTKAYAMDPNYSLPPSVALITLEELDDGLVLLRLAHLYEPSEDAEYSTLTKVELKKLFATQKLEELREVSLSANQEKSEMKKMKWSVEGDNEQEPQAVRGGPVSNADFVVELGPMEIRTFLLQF
Method in brief: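 The α-Man chip was referenced against an enzyme-free channel. Each test compound was run at six concentrations in a twofold series, injected in parallel at 25 μL/min and 25 °C, with 12 min association and 20 min dissociation. A 4.0–6.0% DMSO calibration curve was applied. Runs were done in triplicate. ka, kd and KD came from a global 1:1 Langmuir fit; equilibrium constants came from steady-state analysis.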

[3] = system: human lung cancer cell line (HCC827); experiment: cells; format: cell-based; details: HCC827, 72 h, read-out: IC50, anti-proliferative activity
[4] = system: human breast cancer cell line (MCF7); experiment: cells; format: cell-based; details: MCF7, 72 h, read-out: IC50, anti-proliferative activity
[5] = system: human hepatoma cancer cell line (HepG2); experiment: cells; format: cell-based; details: HepG2, 72 h, read-out: IC50, anti-proliferative activity
α-Mannosidase (α-Man) [6] = biological target: T1, α-Mannosidase (α-Man); experiment: SPR bioactivity assessment: binding ability; design: species or system Canavalia ensiformis (Jack bean); details: swainsonine standard solution, PBST running buffer
Method in brief: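 Jack bean α-Man was amine-coupled onto the GLH chip binding channel after sulfo-NHS/EDC activation. Coupling was at 20 μg/mL in 10 mmol/L sodium acetate, pH 4, at 25 μL/min for 360 s, followed by ethanolamine blocking. A reference channel was activated and blocked without enzyme. A positive-control inhibitor standard was injected, with PBST (10 mmol/L Na3PO4, 150 mmol/L NaCl, 0.005% Tween 20, pH 7.4) as the blank. The response was followed during association.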

Row | SMILES | safe dose [1] [µmol/L] | pKd (α-Mannosidase (α-Man) [2]) | kon (α-Mannosidase (α-Man) [2]) [M⁻¹ s⁻¹] | koff (α-Mannosidase (α-Man) [2]) [s⁻¹] | pIC50 [3] | pIC50 [4] | pIC50 [5] | response signal during association (α-Mannosidase (α-Man) [6]) [RU]
1 | O=c1c2ccccc2nc2n1CCC2 [Compound 3, Deoxyvasicinone] | 20 | 4.33 | 73.3 | 0.00347 | 6.12 | 5.14 | 5.24 | –
2 | O[C@H]1[C@H]2[C@H](O)CCCN2C[C@H]1O [swainsonine, Swainsonine] | – | – | – | – | – | – | – | 20
3 | COc1cc2ncnc(Nc3ccc(F)c(Cl)c3)c2cc1OCCCN1CCOCC1 [Gefitinib, reference compound] | 40 | – | – | – | – | – | – | –
4 | O=Cc1ccc(O)cc1 [Compound 1, p-Hydroxybenzaldehyde] | – | 2.86 | 1.54 | 0.00211 | – | – | – | –
5 | COc1cc(C=O)cc(OC)c1O [Compound 2, 3,5-Dimethoxy-4-hydroxy-benzaldehyde] | – | 3.46 | 12 | 0.00418 | – | – | – | –
